# MsrA act = activators of bovine methionine sulfoxide reductase A; purified bovine MsrA, absorbance read-out; activation, % at 10.6 µM; 0.3% of 360,000 active; AID 602163; in the data active = activation above about 7.5%
# sPLA2-III inh = Inhibits HGIII-sPLA2 liposome hydrolysis, primary screen; QFRET BODIPY PC-A2 liposome hydrolysis, fluorescence; 0.56% of 370,000 active; inhibition, % at 12.2 µM; Q9NZ20;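 active = inhibition above mean plus 3 SD of compounds lying within the high and low control bounds, cut at about 19% in these data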
# ARFGAP1 inh = inhibitors of rat ARFGAP1; Arfgap1-stimulated ARF1 GTP hydrolysis, GDP FP detection; inhibition, % at 16.5 µM; AID 651572; Q62848; 0.26% of 360,000 active;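 active = inhibition above a per-plate limit, mean inhibition of low control wells plus 3 SD, cut at about 25% in these data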
#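 System: truncated rat Arfgap1 GAP domain / Medium: HEPES-based buffer, pH 7.5 / Also added: N-terminally truncated human ARF1-GTP substrate / Incubation: enzyme reaction 120 min at 25 °C after 20 min preincubation / Measured by: FP of antibody-bound GDP Alexa 633 tracer, ex 620/em 688 nm / Replicates: singlicate, each compound tested once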
# MsrA inh = inhibitors of bovine MsrA | purified bovine MsrA, absorbance read-out | 0.75% of 360,000 active | AID 651718 | inhibition, % at 15.5 µM; in the data active = inhibition above about 4.5%
# ASAP1 GAP inh = ASAP1 ArfGAP inhibition; 0.19% of 360,000 active; inhibition, % at 16.5 µM; ASAP1-stimulated ARF1 GTP hydrolysis, GDP FP detection; in the data active = inhibition above about 25%
# NR1D1 modulator = modulates human Rev-erb alpha binding to DNA | P20393 | Rev-erbα–FITC-DNA binding, fluorescence polarization, 90 min | activity, % at 10 µM | 0.79% of 370,000 active;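 active = activity above about 14%, limit read from the data; passing the limit was not always enough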
# Target sequence (P20393 whole entry, looked up): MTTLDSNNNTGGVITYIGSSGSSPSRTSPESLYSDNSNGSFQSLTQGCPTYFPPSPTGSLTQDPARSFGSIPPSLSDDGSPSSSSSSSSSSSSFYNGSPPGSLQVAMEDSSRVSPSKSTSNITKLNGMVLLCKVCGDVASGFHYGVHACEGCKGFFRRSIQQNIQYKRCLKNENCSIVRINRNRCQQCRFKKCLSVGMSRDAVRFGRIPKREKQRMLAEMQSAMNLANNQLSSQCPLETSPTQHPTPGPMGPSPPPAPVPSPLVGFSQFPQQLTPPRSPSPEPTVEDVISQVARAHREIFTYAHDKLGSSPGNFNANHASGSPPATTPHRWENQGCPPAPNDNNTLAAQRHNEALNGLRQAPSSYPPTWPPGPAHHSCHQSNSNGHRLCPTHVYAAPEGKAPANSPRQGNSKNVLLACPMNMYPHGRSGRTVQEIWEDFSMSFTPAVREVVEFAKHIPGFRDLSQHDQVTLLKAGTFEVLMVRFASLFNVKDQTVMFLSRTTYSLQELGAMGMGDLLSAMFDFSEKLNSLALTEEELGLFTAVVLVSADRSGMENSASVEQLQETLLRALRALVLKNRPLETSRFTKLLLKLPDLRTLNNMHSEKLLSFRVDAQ
# ARFGAP1 inh conf = confirmation of rat ARFGAP1 inhibitors; 30% of 890 active; shares compounds with ARFGAP1 inh; AID 651608; inhibition, % at 16.5 µM; ARFGAP1-stimulated ARF1 GTP hydrolysis, GDP tracer FP;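 active = average inhibition over triplicates above the hit cutoff set in the earlier primary screen, cut at about 25% in these data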
# Numbers stand for hits; - = inactive; . = no result shown. This is a sample that favours compounds with a hit; in the whole collection about 2.7% have one here.
SMILES,MsrA act,sPLA2-III inh,ARFGAP1 inh,MsrA inh,ASAP1 GAP inh,NR1D1 modulator,ARFGAP1 inh conf
COc1ccc(C=CC(=O)c2ccc([N+](=O)[O-])cc2)cc1,-,-,-,-,-,-,.
COc1ccc2[nH]c3c(c2c1)CCN[C@]31C(=O)N(Cc2ccccc2)c2ccccc21,.,-,.,.,.,-,.
CCOC(=O)CC[C@@]1(C(=O)OCC)C[C@@H](CC(=O)NCc2ccc(OC)c(OC)c2)C(=O)N2CCCC=C21,.,-,.,.,.,-,.
Cc1nn(-c2ccccc2)c2nc(-c3ccco3)cc(C(=O)O)c12,-,-,-,-,-,-,.
COc1ccc(S(=O)(=O)N2CCCCCC2)cc1N(C)S(=O)(=O)c1ccccc1,-,-,25.7,-,-,-,-
Cc1ccc2sc(-c3ccc(NC(=O)c4cc(-n5cnnc5)ccc4Cl)cc3)nc2c1,-,-,27.7,-,-,-,-
COC(=O)c1cc(C)[nH]c2c(C)cc3nc4ccccc4c3c12,-,-,41.0,-,-,-,-
CCCOc1ccc(C(=O)N/N=C/c2c[nH]c3ccc(Br)cc23)cc1,-,-,24.7,-,-,-,-
CCOC(=O)[C@@]12CCCC=C1N(CCc1ccc(Cl)cc1)C(=O)[C@H]2CC(=O)NCC1CCCCC1,.,-,.,.,.,-,.
COc1ccc(C(=O)Nc2ccc(N3CCCC3)cc2)cc1,-,-,24.8,-,-,-,87.0
COC(=O)[C@@H](C)NC(=O)c1ccc2oc(CCc3ccccc3)nc2c1,-,-,-,-,-,-,.
O=C(Nc1cccc(NC(=O)c2cccc(F)c2)n1)c1cccc(F)c1,-,-,-,-,-,-,.
CC1Cc2ccccc2N1C(=O)CN1CCC(n2nnc3cc(C(F)(F)F)ccc32)CC1 (centres undefined),-,-,27.9,-,-,-,-
CN(c1ccccc1)c1nc(N2CCCC2)nc(-n2ccnc2)n1,-,-,-,-,-,-,.
COC(=O)[C@H](C(C)C)N1CCc2nnn(Cc3ccc(C)cc3)c2-c2cc(F)ccc2S1(=O)=O,.,-,.,.,.,-,.
CC(=O)NCc1ccc(S(=O)(=O)N/N=C/c2ccc(Br)cc2)cc1,-,-,-,-,-,-,.
COc1ccc(N/N=C(/C#N)S(=O)(=O)c2nsc(C)c2C#N)cc1,-,-,28.0,-,-,-,-
O=C1OC(c2ccc3ccccc3c2O)(c2ccc3ccccc3c2O)c2ccccc21,-,-,-,-,-,-,.
CC(C)C(=O)Nc1cc(S(=O)(=O)N2CCOCC2)ccc1N1CCCCC1,-,-,-,-,-,-,.
O=C1c2ccccc2C(=O)N1CCCc1c[nH]c2ccc(Cl)cc12,-,-,32.9,-,-,-,-
CC(C)C[C@@H]1COc2cc(Br)ccc2S(=O)(=O)N1Cc1cn(Cc2ccco2)nn1,.,-,.,.,.,-,.
COc1cc(/C=N/NC(=O)c2ccc(Cl)c(S(N)(=O)=O)c2)ccc1OCC(N)=O,-,-,44.0,-,-,-,-
COc1cc(OC)cc(-c2c(Sc3ccccc3)c3cc(-c4ccc(OC)nc4)ccc3n2C)c1,-,-,-,-,-,-,.
COc1cccc(N2CCN(C(=S)Nc3ccccc3OC)CC2)c1,-,-,-,-,-,-,.
C=CCn1c(=NC(=O)c2cccs2)sc2cccc(OC)c21,-,-,31.3,-,-,-,-
SMILES,MsrA act,sPLA2-III inh,ARFGAP1 inh,MsrA inh,ASAP1 GAP inh,NR1D1 modulator,ARFGAP1 inh conf
COc1cccc(-c2nnc3sc(-c4ccccn4)nn23)c1,-,-,41.1,-,-,-,45.2
CCN1CCN(c2ccc(S(=O)(=O)N3CCCCC3)cc2NC(=O)/C=C/c2ccc([N+](=O)[O-])cc2)CC1,-,-,42.5,-,28.6,-,45.4
O=C(CCN1C(=O)/C(=C\c2ccccc2)SC1=S)Nc1ccc(C(=O)O)cc1,-,-,-,-,-,-,.
CCOC(=O)c1c(C)[nH]c(C(=O)N/N=C\c2ccccc2O)c1C,-,-,-,-,-,-,.
CC1CCCCN1CC(O)COCCC12CC3CC(CC(C3)C1)C2 (centres undefined),-,-,24.8,-,-,-,-
CCOC(=O)[C@]12CCCC=C1N(Cc1ccc(OC)cc1)C(=O)[C@@H]2CC(=O)N1CCN(C(=O)c2ccco2)CC1,.,-,.,.,.,-,.
Cc1nc(-c2cccc(S(=O)(=O)N3CC(C)CC(C)C3)c2)cs1 (centres undefined),-,-,26.5,-,-,-,-
CCCc1ccc(Oc2cn[nH]c2-c2ccc(O)cc2O)cc1,-,-,29.9,-,-,-,-
O=P(OC1CCS(=O)(=O)C1)(c1ccccc1)c1ccccc1 (centres undefined),-,-,26.6,-,-,-,-
Cc1ccc(C2C(C#N)=C(N)Oc3cc4c(cc32)OCO4)cc1 (centres undefined),-,-,25.4,-,-,-,-
COc1cc(/C=N/NC(=O)c2nnn(-c3nonc3N)c2-c2cccs2)ccc1O,-,-,-,-,-,-,.
Nc1cc2[nH]c(=O)c3ccccc3c2cc1[N+](=O)[O-],-,-,28.0,-,-,-,-
CC12CCC(=O)N1C(C(=O)NCCN1C(=O)S/C(=C\c3ccc(OC(F)F)cc3)C1=O)CS2 (centres undefined),-,-,24.6,-,-,-,-
COC(=O)[C@]12C[C@H](CC(=O)NCc3cccc4ccccc34)C(=O)N(Cc3ccco3)C1=C[C@H](C(C)(C)C)O[C@@H]2C,.,-,.,.,.,-,.
Cc1c(NC(=O)C(C)N2CC(C)OC(C)C2)c(=O)n(-c2ccccc2)n1C (centres undefined),-,-,-,-,-,-,.
CN(CCO)C1=NS(=O)(=O)c2cc([N+](=O)[O-])ccc21,-,-,30.4,-,-,-,-

# Source: PubChem
